Published values collected from several papers.
Lines come from different studies, so protocols differ.
Effect on: cell growth or viability

C[C@H](NC(=O)OCc1ccccc1)C(=O)Nc1ccc(C2S/C(=N\c3cccc(F)c3)N(Cc3ccco3)C2=O)cc1 (stereo partly drawn) — CC50 (Huh-7; 72 h, replicon): > 50 µM
CCOP(=O)(OCC)[C@@H]1C[C@@H](n2cc(-c3cccc(F)c3)nn2)ON1C (racemic) — CC50 (human T-lymphocyte; 72 h): > 250 µM
CCO[C@H](COc1ccc(C(F)(F)F)cc1)CSc1ccc(OCC(=O)O)c(C)c1 — CC50 (LX-2; ATP luminescence; 48 h, serum-free): > 50 µM
O=c1oc2c(O)c(O)cc3c(=O)oc4c(O)c(O)cc1c4c23 — CC50 (Huh-7; MTT): > 5000 µM
COc1ccc(NC(=O)N2CCCCN3[C@H](CN(C)S(C)(=O)=O)[C@H](c4ccc(C#Cc5ccccc5)cc4)[C@@H]3C2)cc1 — CC50 (HEK-293T): > 40 µM
Nc1nc(NS(=O)(=O)c2ccccc2)nc(-c2ccc(Cl)cc2)c1-c1nc2ccccc2s1 — CC50 (BGM): 0.23 µg/µL
CCOP(=O)(OCC)[C@@H]1C[C@@H](n2cc(-c3ccccn3)nn2)ON1C (racemic) — CC50 (human T-lymphocyte; 72 h): > 250 µM
O=C(O)c1ccc(-n2nc(-c3ccccc3O)nc2-c2ccccc2O)cc1 — CC50 (Huh-7; MTT; 24 h): > 200 µM
Nc1nc(NS(=O)(=O)c2ccccc2)ncc1-c1nc2ccccc2s1 — CC50 (BGM): 0.22 µg/µL
Cc1cc(NCCc2ccccc2)nc(NC(=N)Nc2ccc(Cl)cc2)n1 — CC50 (Huh-7; MTT; 24 h): 15.2 µM
CCOP(=O)(OCC)[C@@H]1C[C@@H](n2cc(Cn3cnc4c(N)ncnc43)nn2)ON1C (racemic) — CC50 (human T-lymphocyte; 72 h): > 250 µM
Cc1ccc2oc(-c3cc(NC(=O)Cc4ccccc4)ccc3Cl)nc2c1 — CC50 (Huh-7; MTT; 24 h): > 400 µM
CCOP(=O)(OCC)[C@@H]1C[C@@H](n2cc(-c3nccn3C)nn2)ON1C — CC50 (human T-lymphocyte; 72 h): > 250 µM
Cc1ccc2c(c1C)NC(=O)[C@]21NN=C(c2ccccc2)S1 — CC50 (Huh-7; MTT; 24 h): 28.6 µM
CCOP(=O)(OCC)[C@@H]1C[C@H](n2cc(Cn3ccc(NC(C)=O)nc3=O)nn2)ON1C (racemic) — CC50 (human T-lymphocyte; 72 h): > 250 µM
C[C@@H](c1cc(Cl)cc(Cl)c1)N(C)c1ncc2c(N)nc(N)nc2n1 — CC50 (Huh-7; MTT; 24 h): 57.6 µM
CCOP(=O)(OCC)[C@@H]1C[C@@H](n2cc(C(=O)OC)nn2)ON1C (relative stereo) — CC50 (human T-lymphocyte; 72 h): > 250 µM
Cc1ccc(C(=O)CNc2nc(NS(=O)(=O)c3ccccc3)ncc2-c2nc3ccccc3s2)cc1 — CC50 (BGM): 0.17 µg/µL
